TRPC4 potent – allosterically enhances the mouse TRPC4 cation channel. HEK293 TRPC4beta/mu-opioid, DAMGO EC20, Fluo-4 Ca2+ flux; active compounds read high. B-score at 10 µM. 310,000 tested, 0.42% active. AID 2227;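 active means B-score of calcium response area above 5 SD of library B-scores, with initial fluorescence ratio within 5 SD of library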;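 further: B-score of integrated fluorescence ratio over time as area under calcium response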
TRPC4 block – inhibitors of mouse TRPC4 channel; B-score at 10 µM; Q9QUQ5; 300,000 tested, 0.39% active; AID 2247; HEK293 TRPC4beta/mu-opioid, DAMGO-evoked Fluo4 calcium flux; active compounds read low;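 active means B-score over 3 SD under the library average, no early fluorescence shift, positive overall ratio signal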
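Test system – stable TRPC4beta/mu-opioid receptor HEK293 cells · Probe or stimulus – DAMGO, a submaximal dose followed by a maximal one · Dosing – one concentration per compound · Signal – Fluo4 calcium fluorescence by kinetic imaging, 5 s 1 Hz baseline · Evaluation – per-well B score of integrated baseline-normalized Fluo4 ratio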
TRPC6 activator – activators of mouse TRPC6 channel; Q61143; HEK293-TRPC6 membrane potential dye fluorescence; active compounds read high; B-score at 10 µM; 310,000 tested, 0.13% active; AID 2550;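 active means B-score of the integrated fluorescence ratio above library mean plus 3 SD, and starting fluorescence ratio within library mean plus 5 SD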;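 further: higher score means more depolarization so channel activation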
Target sequence (Q61143 whole entry, looked up): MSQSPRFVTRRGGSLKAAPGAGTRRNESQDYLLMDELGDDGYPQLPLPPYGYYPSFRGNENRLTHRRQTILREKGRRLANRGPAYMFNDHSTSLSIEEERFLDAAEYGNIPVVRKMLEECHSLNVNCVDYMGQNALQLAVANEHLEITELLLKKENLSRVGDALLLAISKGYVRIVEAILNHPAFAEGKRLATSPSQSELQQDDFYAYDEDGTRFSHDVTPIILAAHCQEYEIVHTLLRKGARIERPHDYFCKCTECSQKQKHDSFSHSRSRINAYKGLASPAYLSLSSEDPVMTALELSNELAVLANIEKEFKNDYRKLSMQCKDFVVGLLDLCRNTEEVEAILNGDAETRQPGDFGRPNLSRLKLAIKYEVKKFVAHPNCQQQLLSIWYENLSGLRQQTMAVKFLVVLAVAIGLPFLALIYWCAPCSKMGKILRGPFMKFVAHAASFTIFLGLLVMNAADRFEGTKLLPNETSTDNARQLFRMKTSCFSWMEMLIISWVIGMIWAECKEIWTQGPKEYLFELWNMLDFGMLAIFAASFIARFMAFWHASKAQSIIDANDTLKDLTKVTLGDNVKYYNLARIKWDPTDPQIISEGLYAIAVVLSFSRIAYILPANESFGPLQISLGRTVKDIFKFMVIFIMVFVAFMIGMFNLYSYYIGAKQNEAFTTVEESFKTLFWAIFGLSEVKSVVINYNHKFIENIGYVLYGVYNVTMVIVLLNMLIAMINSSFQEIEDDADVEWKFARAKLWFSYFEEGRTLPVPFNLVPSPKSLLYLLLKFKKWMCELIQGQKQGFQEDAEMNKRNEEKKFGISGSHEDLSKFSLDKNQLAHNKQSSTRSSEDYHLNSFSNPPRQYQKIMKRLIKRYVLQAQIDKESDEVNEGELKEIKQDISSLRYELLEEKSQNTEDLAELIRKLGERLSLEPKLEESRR
TRPC4 act – activators of mouse TRPC4 channel; Q9QUQ5; HEK293 TRPC4beta/mu-opioid, Fluo4 calcium fluorescence; active compounds read high; B-score at 10 µM; 310,000 tested, 0.49% active;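 active means B-score above 5 SD of library B-scores, and initial fluorescence ratio not above library mean plus 5 SD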;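 further: positive B-score marks a calcium rise read as TRPC4 activation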
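Technique: kinetic Fluo4 calcium fluorescence; Test system: TRPC4beta and mu-opioid receptor HEK293 stable cells; Measure: B-scored integrated calcium fluorescence ratio; Benchmarks: low control buffer alone, high control maximal DAMGO; Schedule: 45 min room-temperature Fluo4 loading, 110 s read.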
TRPC6 inh – blocks the mouse TRPC6 cation channel; Q61143; HEK293-TRPC6, membrane potential dye, ACh-evoked depolarization; active compounds read low; B-score at 10 µM; 310,000 tested, 1.1% active; AID 2553;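 active means B-score under library mean minus 3 SD, initial fluorescence not abnormally high, positive integrated signal ratio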;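 further: B-score derived from integrated fluorescence ratio over the kinetic read; more negative B-score means stronger inhibition of depolarization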
* marks the source's active call; other numbers are inactive results; i = inactive; . = not tested or not shown. Shown are actives, neighbours in structure and some others; about 2.3% of the full set was active somewhere.

SMILES | TRPC4 potent | TRPC4 block | TRPC6 activator | TRPC4 act | TRPC6 inh
C#CC[N+]1(CC#Cc2cccc3ccccc23)CCOCC1 | 37* | i | i | i | i
CN(C)C(CNC(=O)c1ccc2ccccc2n1)c1ccccc1 (stereo not drawn) | i | i | i | 100* | i
OCCN(CC#CCC(O)(c1ccccc1)C1CCCC1)CCO (stereo not drawn) | i | i | i | i | i
N#CC(Cc1ccccc1)(Cc1ccccc1)C(=O)NN | i | i | i | i | i
CC(=O)c1ccc(OCc2cc(C(=O)NCCn3nc(C)cc3C)no2)cc1 | i | i | i | i | i
Cc1ccc(N(C(=O)c2snc(C(N)=O)c2N)C(C(=O)NCC2CCCO2)c2ccc(C)o2)c(C)c1 (stereo not drawn) | i | -7* | i | i | i
CCCCn1c(NCc2ccc(N(C)C)cc2)nc2ccccc21 | i | -6* | i | i | i
C/C(=N\N1CCN(Cc2ccc(Cl)cc2)CC1)c1ccc([N+](=O)[O-])cc1 | i | i | i | i | i
O=C(N/C(=C/c1cccc([N+](=O)[O-])c1)C(=O)N1CCCCC1)c1ccco1 | i | i | i | i | i
Cc1ccc(NS(=O)(=O)c2cc(C(=O)N3CCc4ccccc4C3)ccc2Cl)cc1 | 28* | i | i | i | i
CCC(C)N(C(=O)Cn1nnc2ccccc21)C(C(=O)Nc1ccc(F)cc1)c1cccc(OC)c1 (stereo not drawn) | i | i | 14* | i | i
COc1ccc(NC(=O)NN2CCN(C)CC2)cc1 | i | i | i | i | i
CC#CC(=O)NC1CCCN(C2Cc3ccccc3C2)C1 (stereo not drawn) | i | i | i | i | i
CCn1nc(NC(=O)C(C)C)c2cc3cccc(C)c3nc21 | i | i | i | i | i
CN1CCN(c2nc3c(c(=O)n(C)c(=O)n3C)n2CC(=O)C23CC4CC(CC(C4)C2)C3)CC1 | i | -6* | i | i | i
COc1ccc(OCCN(C)Cc2c(O)ccc3ccccc23)cc1 | 18* | i | i | i | i
O=C(CCCc1ccccc1)N=C1SC2CS(=O)(=O)CC2N1c1ccccc1F (stereo not drawn) | i | i | i | i | i
CC1CC(C)CN(CCC(=O)Nc2ccc(Br)cc2)C1 (stereo not drawn) | i | i | i | 44* | i
O=C1C=CC(=O)N1c1cccc(-c2ccccc2)c1 | i | i | i | i | i
O=C(Nc1ccon1)c1csc2ccccc12 | i | -7* | i | i | i
Oc1cccc(-c2nc3ccccc3s2)c1 | i | i | i | i | i
Clc1cc(Br)ccc1OCCCNCc1ccccc1 | i | i | i | 75* | i
COc1cc2c(cc1OC)C(C)N(CCc1ccc(Cl)cc1)CC2 (stereo not drawn) | i | -6* | i | i | i
Cn1c(-c2ccc(F)cc2)cnc1NCc1ccccc1F | i | i | i | i | i
COc1ccc(-c2noc(N3CCC(C(=O)NCCCN4CCCCC4)CC3)n2)cc1 | i | i | i | i | i
SMILES | TRPC4 potent | TRPC4 block | TRPC6 activator | TRPC4 act | TRPC6 inh
CCc1nc2cccnc2n1-c1ccc(CC(=O)O)cc1 | i | i | i | i | i
COc1ccc(CNC(=O)C(=O)NCCC2CCCCN2S(=O)(=O)c2cccs2)cc1 (stereo not drawn) | i | i | i | i | i
O=C(NCc1ccccn1)C1CCCN(Cc2cnn(-c3ccccc3)c2-n2cccc2)C1 (stereo not drawn) | i | . | i | 53* | i
COc1ccc(OC)c(S(=O)(=O)NCC(c2ccco2)N2CCc3ccccc32)c1 (stereo not drawn) | i | i | i | i | i
O=S(=O)(c1ccc(-n2cnnn2)cc1)N1CCC(N2CCCCC2)CC1 | 12* | i | i | i | i
Cc1ccc(Cl)cc1N1CCN(Cc2nc3c(c(=O)[nH]c(=O)n3C)n2Cc2ccccc2F)CC1 | 26* | i | i | i | i
CC1(C)C(=O)OC(C(=O)c2ccc(C(C)(C)C)cc2)C(C)(C)C1=O (stereo not drawn) | 13* | i | i | i | i
CC/C(C)=N/Nc1cccc([N+](=O)[O-])c1 | i | i | i | i | i
COc1ccc(-c2cc(C#N)nc(N3CCNCC3)n2)cc1 | i | i | i | 129* | i
